Assay results published in ChEMBL document CHEMBL1153864, “Phase transfer catalyzed synthesis of bis-quinolines: antileishmanial activity in experimental visceral leishmaniasis and in vitro antibacterial evaluation” (Eur J Med Chem, 2009).
Values after ≈ are worked out from the molar mass of the structure shown.

Legend:
Leishmania donovani [1] = assay: Antileishmanial activity against Leishmania donovani MHOM/IN/1983/AG83 amastigotes by Giemsa staining; assay type: functional, organism-based
Outline: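 Peritoneal macrophages from thioglycolate-elicited exudate (~2×10^6/ml), adhered overnight on coverslips in RPMI-1640 + 10% FBS at 37 °C, 5% CO2. Infected 6 h with stationary-phase AG83 promastigotes (2×10^7/ml), washed, then exposed 24 h to 0.5, 1, 3, 5, 10 compound. Methanol-fixed, Giemsa-stained; amastigotes per 200 macrophages counted against untreated controls.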

Leishmania donovani [2] = assay: Antileishmanial activity against Leishmania donovani MHOM/IN/1983/AG83 promastigotes after 4 hrs by MTT assay; assay type: functional, organism-based; settings: MHOM/IN/1983/AG83, 4 h
Outline: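 AG83 promastigotes kept at 22 °C in M199 + 10% FBS. Log-phase cells (2×10^6/ml) exposed 2 h at 22 °C to 1, 3, 5, 7, 10, 15 compound; DMSO at 0.1% final. Cells washed with PBS, incubated 4 h at 22 °C with MTT (2 mg/ml). Formazan dissolved in DMSO and read at 570 nm; % lysis computed, IC50 by linear regression.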

[3] = Toxicity against golden Syrian hamster peritoneal macrophages; assay type: cell-based, Mesocricetus auratus; settings: macrophage
Leishmania donovani [4] = assay: Antileishmanial activity against Leishmania donovani MHOM/IN/1983/AG83 promastigotes infected BALB/c mouse assessed as spleen weight at 12.5 mg/kg, ip administered two times per week for 4 weeks; assay type: functional; settings: route intraperitoneal
Outline: (§1)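 BALB/c mice (4-6 weeks) were infected iv with 2 × 10^7 freshly transformed promastigotes. One month later, groups were dosed ip in 0.2% Tween 80 in PBS (0.02 M), twice weekly for one month (8 doses); controls got vehicle only. Mice were killed one month post-treatment and spleen and liver were weighed. Parasite load came from Giemsa impression smears as organ weight (mg) × amastigotes per cell nucleus × 2 × 10^5. Values are mean ± S.E. of 5 mice; unpaired t-test.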

Leishmania donovani [5] = assay: Antileishmanial activity against Leishmania donovani MHOM/IN/1983/AG83 promastigotes infected ip dosed BALB/c mouse assessed as reduction in liver parasite burden administered two times per week for 4 weeks relative to control; assay type: functional; set-up: scale not given: the % may be the effect or the level left; outline: as §1
Leishmania donovani [6] = assay: Antileishmanial activity against Leishmania donovani MHOM/IN/1983/AG83 promastigotes infected BALB/c mouse assessed as liver weight at 12.5 mg/kg, ip administered two times per week for 4 weeks; assay type: functional; settings: route intraperitoneal; outline: as §1
Leishmania donovani [7] = assay: Antileishmanial activity against Leishmania donovani MHOM/IN/1983/AG83 promastigotes infected ip dosed BALB/c mouse assessed as reduction in spleen parasite burden administered two times per week for 4 weeks relative to control; assay type: functional; set-up: scale not given: the % may be the effect or the level left; outline: as §1

Structure (SMILES) | IC50 (Leishmania donovani [1]) [µg/mL] | IC50 (Leishmania donovani [2]) [µg/mL] | Activity [3] [µg/mL] | Activity (Leishmania donovani [4]) [mg] | Activity (Leishmania donovani [5]) [%] | Activity (Leishmania donovani [6]) [mg] | Activity (Leishmania donovani [7]) [%]
Cc1ccc2cccc(OCCCOc3cccc4ccc(C)nc34)c2n1 | 10 (≈ 27.9 µM) | 13.5 (≈ 37.7 µM) | > 200 | – | – | – | –
c1cnc2c(OCOc3cccc4cccnc34)cccc2c1 | 2.3 (≈ 7.61 µM) | 2.4 (≈ 7.94 µM) | > 85 | 110 | 92 | 980 | 89
N=C(N)c1ccc(OCCCCCOc2ccc(C(=N)N)cc2)cc1 [PENTAMIDINE] | 2.8 (≈ 8.22 µM) | 2.1 (≈ 6.17 µM) | > 90 | – | – | – | –
C[C@@H]1[C@H](O)[C@@H](C)/C=C/C=C/C=C/C=C/C=C/C=C/C=C/[C@H](O[C@@H]2O[C@H](C)[C@@H](O)[C@H](N)[C@@H]2O)C[C@@H]2O[C@](O)(C[C@@H](O)C[C@@H](O)[C@H](O)CC[C@@H](O)C[C@@H](O)CC(=O)O[C@H]1C)C[C@H](O)[C@H]2C(=O)O [AMPHOTERICIN B] | 0.1 (≈ 0.108 µM) | 0.16 (≈ 0.173 µM) | > 4 | – | – | – | –
Cc1ccc2cccc(OCCCCOc3cccc4ccc(C)nc34)c2n1 | 2.7 (≈ 7.25 µM) | 3.2 (≈ 8.59 µM) | > 90 | 190 | 78 | 1125 | 73.5
Cc1ccc2cccc(OCCCCCOc3cccc4ccc(C)nc34)c2n1 | 2.4 (≈ 6.21 µM) | 2.8 (≈ 7.24 µM) | > 85 | 135 | 88.5 | 1020 | 82
Cc1ccc2cccc(OCOc3cccc4ccc(C)nc34)c2n1 | 2.9 (≈ 8.78 µM) | 3.4 (≈ 10.3 µM) | > 100 | 232 | – | 1205 | –
O=c1ccc2cccc3c2n1CCO3 [OXAZINOQUINOLONE] | 14 (≈ 74.8 µM) | 16.5 (≈ 88.1 µM) | > 220 | – | – | – | –
